Experimental data as given in ChEMBL document CHEMBL3352280, “Modulation of cAMP-specific PDE without emetogenic activity: new sulfide-like PDE7 inhibitors” (J Med Chem, 2014).
Calls of active or inactive are those of the source. The rule behind the calls is not given here.

Experiments:
[1] = target: T1, High affinity 3',5'-cyclic-AMP phosphodiesterase 7A (Homo sapiens, UniProt Q13946); assay: Inhibition of human recombinant PDE7A1 assessed as inhibition of hydrolysis of [3H]cAMP after 20 mins by scintillation proximity assay
How it was run: (§1)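 Scintillation proximity assay with human recombinant enzyme: PDE7A1 0.02 U, PDE3A 0.02 U, PDE7B 0.5 U, PDE8A 0.5 U. Enzyme incubated with 5 nCi [3H]cAMP and inhibitor in kit buffer for 20 min at 30 °C. SPA beads added and shaken 1 h at room temperature, settled 30 min, radioactivity counted.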

[2] = target: T1, High affinity 3',5'-cyclic-AMP phosphodiesterase 7A; assay: Inhibition of human recombinant PDE7A1 assessed as inhibition of hydrolysis of [3H]cAMP at 10 uM after 20 mins by scintillation proximity assay; how it was run: as §1
[3] = system: Microglia; assay: Inhibition of LPS-induced NO production in rat microglia treated for 1 hr at 10 uM before LPS challenge measured after 24 hrs by Griess assay; format: functional
How it was run: (§2)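 After 2 days, cells were pretreated with compound (10 μM), then LPS (10 μg/mL) was added for 24 h. Nitrite in the supernatant was measured by Griess reagent (15 min, room temperature, absorbance 492/540 nm). Mean ± SD of three experiments.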

[4] = system: SH-SY5Y; assay: Cytoprotective activity against 6-OHDA-induced death of human SH-SY5Y cells pretreated for 1 hr at 10 uM measured 16 hrs post 6-OHDA challenge by MTT assay; format: functional, cell-based
How it was run: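 Human neuroblastoma SH-SY5Y grown in F12/EMEM with 2 mM glutamine, 1% nonessential amino acids and 15% FBS at 37 °C, 5% CO2. Semiconfluent cells pretreated 1 h with compound, then 6-OHDA (35 μM) added for 16 h. Viability by MTT (0.5 mg/mL, 4 h), SDS/HCl solubilisation, absorbance 595 nm. Mean ± SD of three experiments.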

[5] = target: T2, 3',5'-cyclic-AMP phosphodiesterase 4D (Homo sapiens, UniProt Q08499); assay: Inhibition of human recombinant PDE4D3 assessed after 60 mins by IMAP fluorescence polarization assay
[6] = system: Astrocyte; assay: Inhibition of LPS-induced NO production in rat astrocytes treated for 1 hr at 10 uM before LPS challenge measured after 24 hrs by Griess assay; format: functional, cell-based; how it was run: as §2
[7] = target: T3, 3',5'-cyclic-AMP phosphodiesterase 7B (Homo sapiens, UniProt Q9NP56); assay: Inhibition of human recombinant PDE7B assessed as inhibition of hydrolysis of [3H]cAMP after 20 mins by scintillation proximity assay; how it was run: as §1
[8] = target: T2, 3',5'-cyclic-AMP phosphodiesterase 4D; assay: Inhibition of human recombinant PDE4D3 assessed at 10 uM after 60 mins by IMAP fluorescence polarization assay
[9] = target: T4, 3',5'-cyclic-AMP phosphodiesterase 4B (Homo sapiens, UniProt Q07343); assay: Inhibition of human recombinant PDE4B2 assessed at 10 uM after 60 mins by IMAP fluorescence polarization assay
[10] = target: T4, 3',5'-cyclic-AMP phosphodiesterase 4B; assay: Inhibition of human recombinant PDE4B2 assessed after 60 mins by IMAP fluorescence polarization assay
[11] = target: T3, 3',5'-cyclic-AMP phosphodiesterase 7B; assay: Inhibition of human recombinant PDE7B assessed as inhibition of hydrolysis of [3H]cAMP at 10 uM after 20 mins by scintillation proximity assay; how it was run: as §1
[12] = target: cGMP-inhibited 3',5'-cyclic phosphodiesterase 3A (Homo sapiens) (UniProt Q14432); assay: Inhibition of human recombinant PDE3A assessed as inhibition of hydrolysis of [3H]cAMP at 10 uM after 20 mins by scintillation proximity assay; how it was run: as §1
[13] = target: Phosphodiesterase 7 (Homo sapiens, UniProt Q13946+Q9NP56); assay: Inhibition of PDE7 (unknown origin); format: protein assay
[14] = system: Mus musculus; assay: Emetogenic potential in surrogate emesis CD1 mouse model assessed as effect on xyclacine/ketamine-induced loss of righting reflex at 0.1 to 10 mg/kg, sc; format: ADME, organism-based; parameters: dose 0.1-10 mg/kg, route subcutaneous; settings: in vivo

Chain of cGMP-inhibited 3',5'-cyclic phosphodiesterase 3A (Homo sapiens) (Q14432 whole entry): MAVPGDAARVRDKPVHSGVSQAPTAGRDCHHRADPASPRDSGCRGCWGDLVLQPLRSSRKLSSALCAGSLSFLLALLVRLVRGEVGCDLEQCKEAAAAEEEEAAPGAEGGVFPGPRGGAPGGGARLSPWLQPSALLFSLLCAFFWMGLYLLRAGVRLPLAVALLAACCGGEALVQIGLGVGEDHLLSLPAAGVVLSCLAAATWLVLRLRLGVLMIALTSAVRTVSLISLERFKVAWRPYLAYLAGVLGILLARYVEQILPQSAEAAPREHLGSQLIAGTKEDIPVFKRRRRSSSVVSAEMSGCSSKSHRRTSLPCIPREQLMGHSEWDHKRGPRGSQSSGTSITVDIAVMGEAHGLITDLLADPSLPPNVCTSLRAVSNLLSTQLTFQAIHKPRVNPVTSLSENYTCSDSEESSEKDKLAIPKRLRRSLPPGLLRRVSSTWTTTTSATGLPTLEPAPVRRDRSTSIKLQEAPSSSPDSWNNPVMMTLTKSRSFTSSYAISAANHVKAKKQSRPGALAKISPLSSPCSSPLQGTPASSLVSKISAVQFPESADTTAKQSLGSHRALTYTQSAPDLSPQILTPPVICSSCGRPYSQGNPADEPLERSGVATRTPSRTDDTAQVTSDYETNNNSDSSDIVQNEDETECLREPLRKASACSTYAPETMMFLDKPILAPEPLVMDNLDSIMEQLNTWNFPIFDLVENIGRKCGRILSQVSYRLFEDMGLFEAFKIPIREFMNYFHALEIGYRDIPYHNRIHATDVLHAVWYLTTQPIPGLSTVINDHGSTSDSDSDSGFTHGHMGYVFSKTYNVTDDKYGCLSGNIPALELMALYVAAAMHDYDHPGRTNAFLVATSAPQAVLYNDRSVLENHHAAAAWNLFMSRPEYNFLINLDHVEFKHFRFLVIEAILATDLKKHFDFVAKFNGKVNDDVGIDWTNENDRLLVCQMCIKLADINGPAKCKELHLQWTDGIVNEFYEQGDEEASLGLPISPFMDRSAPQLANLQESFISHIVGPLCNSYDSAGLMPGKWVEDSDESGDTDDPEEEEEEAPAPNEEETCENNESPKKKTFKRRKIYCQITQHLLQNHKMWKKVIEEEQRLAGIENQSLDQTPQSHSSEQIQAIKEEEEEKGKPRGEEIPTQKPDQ
T4 sequence (Q07343 whole entry): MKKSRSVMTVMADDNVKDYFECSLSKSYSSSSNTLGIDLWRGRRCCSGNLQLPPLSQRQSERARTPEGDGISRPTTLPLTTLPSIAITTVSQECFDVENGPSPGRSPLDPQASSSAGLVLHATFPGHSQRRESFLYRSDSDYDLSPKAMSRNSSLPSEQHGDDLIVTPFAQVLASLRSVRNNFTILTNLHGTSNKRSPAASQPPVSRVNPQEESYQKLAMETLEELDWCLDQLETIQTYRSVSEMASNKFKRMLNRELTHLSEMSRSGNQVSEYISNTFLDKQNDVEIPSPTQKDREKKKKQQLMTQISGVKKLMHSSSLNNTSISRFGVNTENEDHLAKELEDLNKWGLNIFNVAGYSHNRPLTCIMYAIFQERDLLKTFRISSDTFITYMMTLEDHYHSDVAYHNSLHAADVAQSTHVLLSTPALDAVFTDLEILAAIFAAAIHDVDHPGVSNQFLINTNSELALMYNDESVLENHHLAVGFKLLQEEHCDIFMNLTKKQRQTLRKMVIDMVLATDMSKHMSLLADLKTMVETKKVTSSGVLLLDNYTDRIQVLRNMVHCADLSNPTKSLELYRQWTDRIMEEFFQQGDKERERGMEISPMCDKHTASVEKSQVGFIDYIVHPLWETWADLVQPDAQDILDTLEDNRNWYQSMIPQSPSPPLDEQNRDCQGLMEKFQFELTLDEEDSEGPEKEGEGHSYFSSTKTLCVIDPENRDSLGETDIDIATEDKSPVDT
T2 sequence (Q08499 whole entry): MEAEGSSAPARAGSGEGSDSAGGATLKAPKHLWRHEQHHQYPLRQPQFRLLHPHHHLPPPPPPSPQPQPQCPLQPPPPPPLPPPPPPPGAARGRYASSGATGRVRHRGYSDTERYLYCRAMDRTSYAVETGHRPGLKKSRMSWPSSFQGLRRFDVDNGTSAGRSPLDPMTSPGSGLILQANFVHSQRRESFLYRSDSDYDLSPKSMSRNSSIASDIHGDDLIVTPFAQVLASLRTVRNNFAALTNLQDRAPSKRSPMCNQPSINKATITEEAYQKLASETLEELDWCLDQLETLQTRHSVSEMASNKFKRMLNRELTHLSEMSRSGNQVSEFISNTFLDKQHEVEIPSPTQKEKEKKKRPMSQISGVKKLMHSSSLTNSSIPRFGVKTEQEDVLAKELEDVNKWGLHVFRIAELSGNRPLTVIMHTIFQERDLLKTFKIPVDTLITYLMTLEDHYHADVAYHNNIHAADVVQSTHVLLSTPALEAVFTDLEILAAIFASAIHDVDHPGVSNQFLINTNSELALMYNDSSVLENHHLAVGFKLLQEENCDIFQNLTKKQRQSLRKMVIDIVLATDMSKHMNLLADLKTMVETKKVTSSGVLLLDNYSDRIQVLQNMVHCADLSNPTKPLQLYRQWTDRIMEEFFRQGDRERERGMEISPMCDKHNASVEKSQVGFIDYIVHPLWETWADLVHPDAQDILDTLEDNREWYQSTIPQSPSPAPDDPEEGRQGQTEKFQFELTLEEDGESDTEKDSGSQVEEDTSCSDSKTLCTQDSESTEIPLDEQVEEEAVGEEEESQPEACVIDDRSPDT
T3 sequence (Q9NP56 whole entry): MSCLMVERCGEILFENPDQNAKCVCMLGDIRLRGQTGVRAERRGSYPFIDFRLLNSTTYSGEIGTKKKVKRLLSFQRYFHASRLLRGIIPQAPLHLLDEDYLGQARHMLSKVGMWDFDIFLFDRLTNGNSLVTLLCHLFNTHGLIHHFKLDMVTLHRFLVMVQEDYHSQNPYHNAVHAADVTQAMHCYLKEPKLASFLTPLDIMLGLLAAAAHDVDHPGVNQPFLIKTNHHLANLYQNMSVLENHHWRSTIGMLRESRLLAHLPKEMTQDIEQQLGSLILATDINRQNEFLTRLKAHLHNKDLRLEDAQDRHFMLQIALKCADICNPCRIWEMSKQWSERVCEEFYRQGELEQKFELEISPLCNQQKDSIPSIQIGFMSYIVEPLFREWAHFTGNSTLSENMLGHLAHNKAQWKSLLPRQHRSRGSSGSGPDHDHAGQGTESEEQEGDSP
T1 sequence (Q13946 whole entry): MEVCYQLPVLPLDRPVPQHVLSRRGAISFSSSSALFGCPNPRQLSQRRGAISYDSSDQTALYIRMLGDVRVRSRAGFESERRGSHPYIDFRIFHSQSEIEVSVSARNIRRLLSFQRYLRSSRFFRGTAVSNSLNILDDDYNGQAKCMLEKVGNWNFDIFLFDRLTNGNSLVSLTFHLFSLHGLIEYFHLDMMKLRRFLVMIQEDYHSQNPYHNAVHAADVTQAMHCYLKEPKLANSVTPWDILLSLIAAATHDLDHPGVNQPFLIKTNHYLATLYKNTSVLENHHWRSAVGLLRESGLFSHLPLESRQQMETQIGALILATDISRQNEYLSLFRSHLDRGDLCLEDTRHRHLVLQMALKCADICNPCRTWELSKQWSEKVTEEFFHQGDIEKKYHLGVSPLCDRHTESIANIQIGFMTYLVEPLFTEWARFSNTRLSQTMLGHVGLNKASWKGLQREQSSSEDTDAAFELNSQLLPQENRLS

Structure (SMILES)	IC50 [1] [µM]	inhibition [2] [%]	also measured
Nc1ccc(Oc2ccc([N+](=O)[O-])cc2Cl)cc1	2.2	77	–
O=[N+]([O-])c1ccc(Sc2ccc(Br)cc2)c(Cl)c1	–	23	–
Nc1cccc(Sc2ccc([N+](=O)[O-])cc2Cl)c1	3.2	78	–
O=[N+]([O-])c1cc(Cl)ccc1Sc1ccc(Br)cc1	–	11	–
O=[N+]([O-])c1cc(Cl)c(Cl)cc1Sc1ccccc1Br	2.88	49	–
Br.OCC/N=c1/nc(-c2ccccc2)n(-c2ccccc2)s1	–	–	IC50 [13]: 1.11 µM; Activity [14]: Non-toxic
Nc1ccc(Sc2ccc([N+](=O)[O-])cc2C(F)(F)F)cc1	9.27	63	–
Cc1cnc(Sc2ccncc2)c([N+](=O)[O-])c1	–	27	–
O=[N+]([O-])c1ccc(Sc2cccs2)c(Cl)c1	5.2	69	–
S=c1[nH]c2ccccc2c(=S)n1-c1ccccc1	–	–	IC50 [13]: 1.04 µM; Activity [14]: Non-toxic
O=[N+]([O-])c1ccc(Cl)cc1Sc1ccccc1Br	1.01	69	inhibition [3]: Active; Activity [4]: Active; inhibition [6]: Active; IC50 [7]: 2.2 µM; inhibition [8]: 2%; inhibition [9]: 6%; inhibition [11]: 71%; inhibition [12]: 16%
CC(C)c1ccc(Sc2ccc([N+](=O)[O-])cc2Cl)cc1	–	15	–
O=[N+]([O-])c1ccc(Sc2ccc(Cl)cc2[N+](=O)[O-])cc1	–	6	–
CC(=O)Nc1ccc(Sc2ccc(Cl)cc2[N+](=O)[O-])cc1	–	7	–
O=[N+]([O-])c1ccc(Sc2ccccc2Br)c(Cl)c1	2.14	59	–
CC(C)c1ccc(Sc2ccc(Cl)cc2[N+](=O)[O-])cc1	–	10	–

Structure (SMILES)	IC50 [1] [µM]	inhibition [2] [%]	also measured
Cc1cnc(Sc2ccc(-c3ccccc3)cc2)c([N+](=O)[O-])c1	–	2	–
O=[N+]([O-])c1cc(Cl)ccc1Sc1ccccn1	3.6	69	–
Nc1ccccc1Sc1ccc(Cl)cc1[N+](=O)[O-]	5.75	69	–
CC(=O)Nc1ccc(Sc2ccc([N+](=O)[O-])cc2Cl)cc1	–	26	–
Cc1ccc([N+](=O)[O-])cc1S(=O)(=O)N(C)C	–	99	IC50 [5]: 1.28 µM; IC50 [10]: 1.8 µM; inhibition [12]: 0.43%
COc1ccc(Sc2ccncc2)cc1	–	18	–
O=[N+]([O-])c1ccc(Sc2ccccc2)c(Cl)c1	2.2	74	–
Nc1ccccc1Sc1ccc([N+](=O)[O-])cc1C(F)(F)F	–	42	–
COc1cc(COC(=O)c2ccc(-c3ccccc3)o2)cc(OC)c1OC	–	–	IC50 [13]: 5.17 µM; Activity [14]: Non-toxic
O=[N+]([O-])c1cc(Cl)ccc1Sc1cccs1	1.6	81	–
Cc1cnc(Sc2cccc(N)c2)c([N+](=O)[O-])c1	–	3	–
CC(=O)Nc1ccccc1Sc1sccc1[N+](=O)[O-]	–	31	–
O=[N+]([O-])c1ccc(Cl)cc1Sc1ccccn1	7.98	56	–
Nc1ccc(Sc2ccc(F)cc2[N+](=O)[O-])cc1	6.18	64	–
Nc1cccc(Sc2ccncc2)c1	–	36	–
O=c1c2ccccc2[nH]c(=S)n1-c1ccccc1	4.68	76	–

Continued, in another order:

IC50 [1] [µM]	inhibition [2] [%]	Structure (SMILES)	also measured
4.27	–	Nc1ccccc1Sc1sccc1[N+](=O)[O-]	–
–	17	COc1ccc(Sc2cccnc2)cc1	–
5.45	66	Nc1ccccc1Sc1cc(Cl)ccc1[N+](=O)[O-]	–
0.72	91	O=[N+]([O-])c1cc(Cl)ccc1Sc1ccncc1	inhibition [3]: Active; Activity [4]: Active; IC50 [5]: 3 µM; inhibition [6]: Active; IC50 [7]: 13.9 µM; inhibition [8]: 74%; inhibition [9]: 77%; IC50 [10]: 4.4 µM; inhibition [11]: 76%; inhibition [12]: 33%
–	12	c1cnc(Sc2ccncc2)nc1	–
–	1	O=[N+]([O-])c1ccc(Sc2ccc([N+](=O)[O-])cc2Cl)cc1	–
1.47	79	Nc1ccc(Sc2ccc([N+](=O)[O-])c(Cl)c2)cc1	inhibition [3]: Active; Activity [4]: Active; inhibition [6]: Active; inhibition [8]: 3%; inhibition [9]: 2%; inhibition [11]: 42%; inhibition [12]: 22%
3.8	56	CC(=O)c1ccc(Sc2ccncc2)c([N+](=O)[O-])c1	–
1.88	80	O=[N+]([O-])c1ccc(Cl)cc1Sc1ccncc1	–
–	44	c1ccc(Sc2ccncc2)cc1	–
–	27	CC(=O)NNc1ccccc1Sc1ccccc1Br	–
1.5	87	O=[N+]([O-])c1cc(Cl)ccc1Sc1ccccc1	inhibition [3]: Active; Activity [4]: Active; inhibition [6]: Active; IC50 [7]: 1.5 µM; inhibition [8]: 13%; inhibition [9]: 28%; inhibition [11]: 74%; inhibition [12]: 46%
–	4	CC(=O)Nc1ccc(Oc2ccc([N+](=O)[O-])cc2Cl)cc1	–
–	13	Nc1ccc(Sc2ccc(Cl)cc2N)cc1	–
2.1	58	CC(=O)Nc1ccccc1Sc1cc(Cl)ccc1[N+](=O)[O-]	inhibition [8]: 10%; inhibition [9]: 11%; inhibition [12]: 10%
5.69	68	Nc1cccc(Sc2ccc(Cl)cc2[N+](=O)[O-])c1	–

IC50 [1] [µM]	inhibition [2] [%]	Structure (SMILES)	also measured
–	31	O=[N+]([O-])c1ccsc1Sc1sccc1[N+](=O)[O-]	–
–	17	CC(=O)Nc1ccc(Oc2ccc(Cl)cc2[N+](=O)[O-])cc1	–
–	36	O=[N+]([O-])c1ccc(Cl)cc1Sc1ccc(Br)cc1	–
2.2	71	Nc1ccc(Sc2cc(Cl)ccc2[N+](=O)[O-])cc1	–
–	31	O=[N+]([O-])c1cc(Cl)ccc1SCc1ccccc1Br	–
–	38	Nc1ccccc1Sc1ccc(F)cc1[N+](=O)[O-]	–
6.48	74	Nc1ccccc1Sc1cc(Cl)c(Cl)cc1[N+](=O)[O-]	–
–	32	c1ccc(-c2ccc(Sc3ccccn3)cc2)cc1	–
–	17	CC(C)c1ccccc1Sc1ccc([N+](=O)[O-])cc1Cl	–
6.5	46	Nc1ccc(Sc2ccc(N)cc2Cl)cc1	–
0.99	79	O=[N+]([O-])c1cc(Cl)ccc1Sc1ccccc1Br	inhibition [3]: Active; Activity [4]: Active; inhibition [6]: Active; IC50 [7]: 1.41 µM; inhibition [8]: 44%; inhibition [9]: 30%; inhibition [11]: 92%; inhibition [12]: 60%
–	33	O=[N+]([O-])c1ccc(SCc2ccccc2Br)c(Cl)c1	–
7.3	–	Nc1ccc(Cl)cc1Sc1ccccc1[N+](=O)[O-]	–
8.77	60	Nc1ccccc1Sc1ccc([N+](=O)[O-])cc1Cl	–
3.3	70	Nc1ccc(Oc2ccc(Cl)cc2[N+](=O)[O-])cc1	–
3.97	83	Nc1ccc(Sc2ccc([N+](=O)[O-])cc2Cl)cc1	–
